Legend:
[1] = Inhibition of gamma secretase-mediated Abeta42 production by cell based assay
Outline: (§1)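 Cell-based assay measuring secreted Abeta40 and Abeta42. IC50 values are the means of two experiments.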

[2] = Inhibition of gamma secretase-mediated Abeta40 production
[3] = AUC in CRND8 mouse; type: ADME, organism-based; design: concentration or dose not given beside the values; settings: plasma
Cytochrome P450 3A4 = Cytochrome P450 3A4 (Homo sapiens, UniProt P08684); test: Inhibition of CYP3A4 preincubated for 30 mins; type: ADME
Cytochrome P450 3A4, sequence (P08684 whole entry): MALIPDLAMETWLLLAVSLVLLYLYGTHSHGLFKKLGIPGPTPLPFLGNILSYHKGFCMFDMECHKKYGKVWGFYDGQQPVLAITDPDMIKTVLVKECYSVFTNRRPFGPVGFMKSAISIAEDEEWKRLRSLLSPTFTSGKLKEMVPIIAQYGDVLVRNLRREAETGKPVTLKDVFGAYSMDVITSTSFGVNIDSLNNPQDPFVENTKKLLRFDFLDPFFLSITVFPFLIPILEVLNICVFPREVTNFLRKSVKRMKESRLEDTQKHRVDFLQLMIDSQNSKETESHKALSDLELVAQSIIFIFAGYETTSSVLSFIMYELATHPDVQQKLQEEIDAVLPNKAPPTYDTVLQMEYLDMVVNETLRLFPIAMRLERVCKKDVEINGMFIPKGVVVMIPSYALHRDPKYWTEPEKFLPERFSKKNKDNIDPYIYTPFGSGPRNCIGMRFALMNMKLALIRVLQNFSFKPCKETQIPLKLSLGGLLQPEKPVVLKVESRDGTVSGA

Mus musculus [4] = test: Inhibition of Abeta40 production in CRND8 mouse plasma at 30 mg/kg, po after 3 hrs; type: functional
Outline: (§2)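 CRND8 transgenic mice were given a single oral dose of 30 mg/kg. Abeta40 was measured in plasma and brain cortex at 3 h, or at 6 h, after dosing. Results are expressed as percent inhibition of Abeta40.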

[5] = Inhibition of gamma secretase-mediated Abeta40 production by cell based assay; outline: as §1
Mus musculus [6] = test: Gastrointestinal toxicity in CRND8 mouse at 30 mg/kg, po after 3 hrs; type: organism-based; design: dose 30 mg/kg, route oral; settings: in vivo
Mus musculus [7] = test: Inhibition of Abeta40 production in CRND8 mouse brain cortex at 30 mg/kg, po after 3 hrs; type: functional; outline: as §2
Mus musculus [8] = test: Inhibition of Abeta40 production in CRND8 mouse plasma at 30 mg/kg, po after 6 hrs; type: functional; outline: as §2
Mus musculus [9] = test: Inhibition of Abeta40 production in CRND8 mouse brain cortex at 30 mg/kg, po after 6 hrs; type: functional; outline: as §2

## O=S(=O)(N[C@@H]1CC[C@@]2(S(=O)(=O)c3ccc(Cl)cc3)c3c(F)ccc(F)c3OC[C@H]2C1)C(F)(F)F
[1]
  IC50: 46 nM
[2]
  IC50: 27.1 nM
[3]
  AUC: 5050 ng·h/mL
Cytochrome P450 3A4
  IC50: > 30000 nM
Mus musculus [4]
  inhibition in vivo at 30 mg/kg: 90%
[5]
  IC50: 108 nM
Mus musculus [6]
  Activity: Non-toxic
Mus musculus [7]
  inhibition in vivo at 30 mg/kg: 42%

## O=S(=O)(N[C@@H]1CC[C@@]2(S(=O)(=O)c3ccc(Cl)cc3)c3c(F)ccc(F)c3OC[C@H]2C1)C1CC1
[1]
  IC50: 4.3 nM
[2]
  IC50: 8.4 nM
[3]
  AUC: 1910 ng·h/mL
Mus musculus [8]
  inhibition in vivo at 30 mg/kg: 80%
Mus musculus [9]
  inhibition in vivo at 30 mg/kg: 58%
Cytochrome P450 3A4
  IC50: > 30000 nM
[5]
  IC50: 9.3 nM

## O=S(=O)(N[C@@H]1CC[C@@]2(S(=O)(=O)c3ccc(Cl)cc3)c3c(F)ccc(F)c3OC[C@H]2C1)c1ccccn1
[1]
  IC50: 26 nM
[2]
  IC50: 7.6 nM
Mus musculus [4]
  inhibition in vivo at 30 mg/kg: 19%
[5]
  IC50: 68 nM

## CCC1(S(=O)(=O)c2ccc(Cl)cc2)CC(CO)Oc2c(F)ccc(F)c21 (mixture of isomers)
[2]
  IC50: 620 nM

## O=C1CCC2(S(=O)(=O)c3ccc(Cl)cc3)c3c(F)ccc(F)c3OCC2C1 (racemic)
[1]
  IC50: 12 nM
[2]
  IC50: 13 nM
[3]
  AUC: 60 ng·h/mL
Cytochrome P450 3A4
  IC50: 1200 nM
Mus musculus [4]
  inhibition in vivo at 30 mg/kg: 19%
[5]
  IC50: 17 nM

## O=S(=O)(c1ccc(Cl)cc1)C12CCC(O)CC1COc1c(F)ccc(F)c12 (racemic)
[1]
  IC50: 18 nM
[2]
  IC50: 28 nM
[3]
  AUC: 164 ng·h/mL
Mus musculus [4]
  inhibition in vivo at 30 mg/kg: 44%
[5]
  IC50: 25 nM
Mus musculus [7]
  inhibition in vivo at 30 mg/kg: 55%

## NC1CCC2(S(=O)(=O)c3ccc(Cl)cc3)c3c(F)ccc(F)c3OCC2C1 (racemic)
[2]
  IC50: 1700 nM

## CC(=O)NC1CCC2(S(=O)(=O)c3ccc(Cl)cc3)c3c(F)ccc(F)c3OCC2C1 (racemic)
[1]
  IC50: 107 nM
[2]
  IC50: 107 nM
[3]
  AUC: 1720 ng·h/mL
[5]
  IC50: 145 nM

## CC1(S(=O)(=O)c2ccc(Cl)cc2)CCOc2c(F)ccc(F)c21 (racemic)
[2]
  IC50: 808 nM

## CCC1(S(=O)(=O)c2ccc(Cl)cc2)CCOc2c(F)ccc(F)c21 (racemic)
[2]
  IC50: 72 nM

## O=S(=O)(c1ccc(Cl)cc1)C1CCOc2c(F)ccc(F)c21 (racemic)
[2]
  IC50: 1600 nM

## C[C@H]1COc2c(F)ccc(F)c2[C@@]1(C)S(=O)(=O)c1ccc(Cl)cc1 (relative stereo)
[2]
  IC50: 110 nM

## CC[C@@H]1C[C@](CC)(S(=O)(=O)c2ccc(Cl)cc2)c2c(F)ccc(F)c2O1 (relative stereo)
[2]
  IC50: 830 nM

## O=S(=O)(c1ccc(Cl)cc1)[C@H]1c2c(F)ccc(F)c2OC[C@@H]1CO (relative stereo)
[2]
  IC50: 510 nM

## C[C@H]1COc2c(F)ccc(F)c2[C@@H]1S(=O)(=O)c1ccc(Cl)cc1 (relative stereo)
[2]
  IC50: 64 nM

## COC[C@H]1COc2c(F)ccc(F)c2[C@@]1(C)S(=O)(=O)c1ccc(Cl)cc1 (relative stereo)
[2]
  IC50: 270 nM

## C[C@@H]1C[C@](C)(S(=O)(=O)c2ccc(Cl)cc2)c2c(F)ccc(F)c2O1 (relative stereo)
[2]
  IC50: 1200 nM
